Measurements of several laboratories.
Lines come from different studies, so protocols differ.
Observed: cell growth or viability

Structure (SMILES) | cell line | assay | setting | endpoint | value
C=C1[C@@H]2[C@H]3OC(=O)C(=C)[C@@H]3CCC(=C)[C@@H]2C[C@@H]1OC(C)=O | CHO-K1 | MTT | 72 h | CC50 | 6.9 µM
CC(=O)O[C@H]1C(=O)[C@@]2(C)[C@H]([C@H](OC(=O)c3ccccc3)[C@]3(O)C[C@H](OC(=O)[C@H](O)[C@@H](NC(=O)c4ccccc4)c4ccccc4)C(C)=C1C3(C)C)[C@]1(OC(C)=O)CO[C@@H]1C[C@@H]2O | SMMC-7721 | MTT | 48 h | IC50 | 4.27 µM
COC(=O)c1[nH]c(C(=O)OC)c(-c2c[nH]c3ccc(Cl)cc23)c1-c1c[nH]c2ccc(Cl)cc12 | RAW264.7 | resazurin | 72 h | CC50 | > 10 µM
Fc1ccc(NCc2ccc(Oc3ccccn3)cc2)cc1 | Vero | MTT | 72 h | CC50 | > 300 µM
Cn1cnc2c1c(=O)n(CC(=O)Nc1c(Cl)cccc1Cl)c(=O)n2C | Vero | MTT | 250 µg/mL | viability | 70.7%
CCNc1nc(Nc2ccc(F)c(Cl)c2)c2ccccc2n1 | Vero | MTT | 500 µg/mL | viability | 6.91%
C=C1CC[C@@H](O)[C@]2(C)CC[C@H]3C(=C)C(=O)O[C@@H]3[C@@H]12 | CHO-K1 | MTT | 72 h | CC50 | 31.3 µM
COc1ccc2c(Cc3ccccc3F)c3n(c(=O)c2c1OC)CCc1cc2c(cc1-3)OCO2 | L929 | CCK-8 | 24 h | IC50 | 26.1 µM
O=S(=O)(NNc1nnc(Cl)c2ccccc12)c1ccc(F)cc1 | Vero | MTT | 500 µg/mL | viability | 4.75%
